The Ki is the equilibrium dissociation constant of an inhibitor or competing ligand from its target. For orientation: logD means lipophilicity at a set pH, counting ionised and neutral species.

Data set [1] can be described thus: Displacement of [125I]IMPY from amyloid beta (1 to 42) fibrils after 2 hrs by gamma-counting analysis. A digest of the protocol: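 Competition binding with aggregated Aβ1-42 fibrils (60 nM final) and [125I]IMPY. Inhibitors were tested at 10⁻⁵–10⁻¹⁰ M (in ethanol) in 0.2 M PBS, pH 7.4, 1 mL, for 2 h at 37 °C with shaking. Nonspecific binding was defined with 1 μM IMPY. Bound ligand was collected by GF/B filtration and γ-counted. Ki was derived from IC50 via Cheng–Prusoff.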

For data set [2], the system named is Brain. As to the kind of experiment: Drug uptake in ddY mouse brain at 370 kBq/100 ul, iv at 60 mins by gamma-counting analysis. Conditions: in vivo, 1 h. It counts as ADME, organism-based. Put shortly:
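Normal male ddY mice (5 weeks, 20−22 g, n = 5) received 370 kBq of tracer in 100 μL saline with 5% EtOH via tail vein. Mice were sacrificed at set times after injection, and organs were excised, weighed and γ-counted against diluted injectate aliquots. Values are %ID per gram, except stomach and intestine as %ID per organ, given as mean ± SD of 5 mice.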

The subject of data set [3] is Brain. As to the kind of experiment: Ratio of drug uptake in brain at 2 mins to drug uptake in brain at 60 mins in ddY mouse at 370 kBq/100 ul, iv. It counts as ADME, organism-based. The note with it: in vivo. A digest of the protocol: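 Tail-vein injection of 370 kBq/100 μL (saline, 5% EtOH) into male ddY mice (5 weeks, 20−22 g, n = 5). Brain excised at 2 and 60 min, weighed and γ-counted against diluted injectate. Uptake is %ID/g, and the ratio is brain at 2 min divided by brain at 60 min.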

Data set [4] is described as follows: Displacement of [125I]TZDM from amyloid beta (1 to 40) fibrils.
The test system of data set [5] is Brain. As to the kind of experiment: Drug uptake in iv dosed ICR mouse brain. Format: ADME, organism-based. Conditions: in vivo.
In data set [6] the target is Amyloid-beta precursor protein (Homo sapiens) (UniProt P05067). In words: Binding affinity to amyloid beta plaques in […] brain at 370 kBq/100 ul after 1 hr by immunohistochemical staining method. The note with it: tested as the 18F-labelled form. A digest of the protocol: (§1)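 In vitro autoradiography on paraffin sections. Mouse: Tg C57BL6 APPswe/PSEN1 and wild-type, both 12 months old. Human: AD (person) and normal (person). Sections were deparaffinized through xylene and graded ethanol, held in PBS (0.2 M, pH 7.4) for 30 min, then incubated with tracer (370 kBq/100 μL) for 1 h at room temperature. Washes were 50% ethanol then water. Plates were exposed overnight. Plaques were confirmed by thioflavin-S or monoclonal Aβ1-42 antibody immunostaining.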
Amyloid-beta precursor protein (Homo sapiens), sequence (P05067 whole entry): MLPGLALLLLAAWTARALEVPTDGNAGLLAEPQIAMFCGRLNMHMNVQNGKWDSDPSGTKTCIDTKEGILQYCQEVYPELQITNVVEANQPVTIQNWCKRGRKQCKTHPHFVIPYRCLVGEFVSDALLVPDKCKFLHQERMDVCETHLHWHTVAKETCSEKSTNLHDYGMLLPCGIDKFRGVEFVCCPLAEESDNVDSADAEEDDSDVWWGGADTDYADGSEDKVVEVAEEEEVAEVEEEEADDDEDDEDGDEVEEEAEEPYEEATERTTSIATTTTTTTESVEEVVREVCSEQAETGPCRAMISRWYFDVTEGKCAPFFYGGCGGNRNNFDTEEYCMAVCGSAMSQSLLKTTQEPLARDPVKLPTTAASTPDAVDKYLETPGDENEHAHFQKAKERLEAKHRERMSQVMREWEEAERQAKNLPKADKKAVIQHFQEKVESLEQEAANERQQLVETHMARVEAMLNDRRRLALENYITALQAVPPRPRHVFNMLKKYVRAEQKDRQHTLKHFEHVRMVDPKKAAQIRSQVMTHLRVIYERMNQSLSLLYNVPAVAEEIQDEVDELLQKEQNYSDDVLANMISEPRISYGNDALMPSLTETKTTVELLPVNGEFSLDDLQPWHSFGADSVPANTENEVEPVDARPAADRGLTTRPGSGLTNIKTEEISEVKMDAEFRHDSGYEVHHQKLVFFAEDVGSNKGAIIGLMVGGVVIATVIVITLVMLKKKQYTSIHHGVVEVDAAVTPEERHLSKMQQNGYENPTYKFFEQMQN

The target is the same in data set [7]. As to the kind of experiment: Binding affinity to amyloid beta plaques in […] brain at 370 kBq/100 ul after 1 hr by autoradiographic analysis. Conditions: tested as the 18F-labelled form. Put shortly:
as §1

The species named for data set [8] is Mus musculus. In words: Binding affinity to amyloid beta plaques in transgenic C57BL6 mouse brain expressing APP Swedish mutant/PSEN1 at 370 kBq/100 ul after 1 hr by thioflavinS-staining method. Format: tissue-based. The note with it: tested as the 18F-labelled form. A digest of the protocol:
as §1

For data set [9], the species on record is Mus musculus. As to the kind of experiment: Binding affinity to amyloid beta plaques in transgenic C57BL6 mouse brain expressing APP Swedish mutant/PSEN1 at 370 kBq/100 ul after 1 hr by autoradiographic analysis. It counts as tissue-based. The note with it: tested as the 18F-labelled form. Put shortly:
as §1

Data set [10] has as its system Mus musculus. In words: Binding affinity to amyloid beta plaque in transgenic C57BL6 mouse hippocampus expressing APP Swedish mutant at 40.7 MBq, iv after 30 mins by thioflavinS-staining method. It counts as functional, organism-based. Further details: dose or concentration left out as unconfirmed. Conditions: tested as the 18F-labelled form. Put shortly:
(§2)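 Ex vivo: Tg2576 (C57BL6, APPsw) mice, 18 months old, and age-matched wild-type mice. Each received 40.7 MBq of tracer in 100 μL saline with 5% EtOH iv via the femoral vein and was decapitated 30 min later. Brains were frozen in dry ice and cut into 20 μm sections. Sections were exposed to an imaging plate for 8 h, then the same sections were stained with thioflavin-S.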

Data set [11] deals with Mus musculus. In words: Binding affinity to amyloid beta plaque in transgenic C57BL6 mouse cortex expressing APP Swedish mutant at 40.7 MBq, iv after 30 mins by thioflavinS-staining method. Format: functional, organism-based. Also on record: dose or concentration left out as unconfirmed. Conditions: tested as the 18F-labelled form. Put shortly: as §2
The subject of data set [12] is Mus musculus. In words: Binding affinity to amyloid beta plaque in transgenic C57BL6 mouse hippocampus expressing APP Swedish mutant/PSEN1 at 40.7 MBq, iv after 30 mins by autoradiographic analysis. It counts as functional, organism-based. The note with it: 40.7 M, tested as the 18F-labelled form.
Data set [13] has as its system Mus musculus. As to the kind of experiment: Binding affinity to amyloid beta plaque in transgenic C57BL6 mouse cortex expressing APP Swedish mutant/PSEN1 at 40.7 MBq, iv after 30 mins by autoradiographic analysis. Format: functional, organism-based. The note with it: 40.7 M, tested as the 18F-labelled form.
Data set [14] in a line: n-Octanol-PBS buffer partition coefficient, log D of the compound at 370 kBq after 3 mins at pH 7.4. Format: physicochemical. Put shortly: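 For log D, tubes containing n-octanol and PBS were vortexed 3 min at room temperature and centrifuged 5 min at 3000 rpm. Weighed samples of the octanol (100 μL) and buffer (500 μL) layers were counted. Log D is the log of the ratio of counts per gram, octanol to PBS.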

Data set [15] has as its system Brain. In words: Drug uptake in ddY mouse brain at 370 kBq/100 ul, iv assessed per organ at 60 mins by gamma-counting analysis. It counts as ADME, organism-based. The note with it: in vivo, 1 h.
Data set [16] deals with Brain. In words: Drug uptake in ddY mouse brain at 370 kBq/100 ul, iv assessed per organ at 2 mins by gamma-counting analysis. It counts as ADME, organism-based. The note with it: in vivo.

Calls of active or inactive are those of the source. The rule behind the calls is not given here.

On to `CNc1ccc(/C=C/c2ccc(OCCOCCOCC[18F])nc2)cc1` [FLORBETAPIR F 18], for which, in [1], the affinity corresponds to a Ki of 2.87 nM. The Drug uptake in the data set on Brain [2] is 1.88 % ID/g. For the same compound, the Ratio with Brain [3] was 3.9.

With `Oc1ccc(-c2cc3cc([125I])ccc3o2)cc1`, in [4], the inhibition constant (Ki) worked out at 0.4 nM. Also, the Drug uptake in the data set with Brain [5] is recorded as less than 1.5 %ID.

As to `CNc1ccc(-c2cc3cc([125I])ccc3o2)cc1`, in data set [4], the Ki was found to be 0.4 nM. This compound also had a Drug uptake in the data set on Brain [5] of less than 1.5 %ID.

As to `CN(C)c1ccc(-c2nc3cc(OCCOCCOCCF)ccc3o2)cc1`, the outcome (in data set [6]; in data set [7]; in the data set filed under Mus musculus [8]; in the data set listed under Mus musculus [9]; in the data set on Mus musculus [10]; in the data set with Mus musculus [11]) was Active. For the same compound, the result in the data set on Mus musculus [12] and with Mus musculus [13] was Active. Also, the Ki in data set [1] was 3.9 nM.

Consider `CN(C)c1ccc(-c2cc3cc(OCCOCCOCC[18F])ccc3o2)cn1`, for which affinity in [1] was put at a Ki of 1 nM. For the same compound, in data set [14], the log distribution coefficient (logD) at 0.05 h amounted to 2.32. In addition, the Ratio with Brain [3] stood at 2.11.

In data set [4], `CN(C)c1ccc(-c2cc3ccc([125I])cc3o2)cc1` had a Ki of 0.4 nM. In addition, the Drug uptake in the data set on Brain [5] was less than 1.5 %ID.

On to `CNc1ccc(-c2nc3cc(OCCOCCOCCF)ccc3o2)cc1`, for which the outcome (in [6]; in data set [7]; in the data set listed under Mus musculus [8]; in the data set filed under Mus musculus [9]; with Mus musculus [10]; in the data set with Mus musculus [11]) was Active. Besides, the outcome in the data set on Mus musculus [12] and with Mus musculus [13] was Active. This compound registered an inhibition constant Ki in [1] of 9.3 nM.

Regarding `CN(C)c1ccc(-c2nc3ccc([125I])cc3o2)cc1`, the inhibition constant Ki in [1] and in [4] was 0.8 nM throughout. For the same compound, the pH-dependent lipophilicity (logD) at 0.05 h in data set [14] is 2.09. Further, in the data set with Brain [3], the Ratio is listed as 1.13. Moreover, the Drug uptake in the data set with Brain [15] was 1.26 %ID; with Brain [16], 1.43 %ID.

Compound `CN(C)c1ccc(-c2cc3cc(OCCOCCOCC[18F])ccc3o2)cc1` registered a Ki in data set [1] of 2 nM. Further, in data set [14], the logD at 0.05 h is 2.94. In addition, the Ratio in the data set on Brain [3] worked out at 1.03.

In data set [1], `CNc1ccc(-c2cc3cc(OCCOCCOCC[18F])ccc3o2)cc1` yielded a Ki of 3.9 nM. Besides, the logD at 0.05 h in data set [14] stood at 3.73. Besides, the Ratio with Brain [3] amounted to 2.11.

`CN(C)c1ccc(-c2cc3cc([125I])ccc3o2)cc1`: the inhibition constant (Ki) in [4] is 0.4 nM. In the data set with Brain [5], this compound showed a Drug uptake of less than 1.5 %ID.

As for `CNc1ccc(-c2cc3cc(OCCOCCOCC[18F])ccc3o2)cn1`, the Ki in data set [1] came to 2.4 nM. The compound further returned a pH-dependent lipophilicity (logD) at 0.05 h in data set [14] of 3.11. The Ratio with Brain [3] is on record as 2.34.

The values are drawn from ChEMBL document CHEMBL2176925, “Novel ¹⁸F-labeled benzoxazole derivatives as potential positron emission tomography probes for imaging of cerebral β-amyloid plaques in Alzheimer's disease” (J Med Chem, 2012).
